Results of several laboratories.
Lines come from different studies, so protocols differ.
Medium: plasma

SMILES	host	route	dose	quantity	result
Cc1ncsc1-c1ccc([C@H](CC(=O)N2CC3(C2)CN(c2ccc(C#Cc4ccc(C(=O)N5CCC(n6cc(-c7ccc8c(c7)CCN8C(=O)Cc7cccc(OC(F)(F)F)c7)c7c(N)ncnc76)CC5)cc4)cn2)C3)NC(=O)[C@@H]2C[C@@H](O)CN2C(=O)[C@@H](NC(=O)C2(F)CC2)C(C)(C)C)cc1	male C57BL/6 mouse	intravenous	1 mg/kg	clearance	2.8 mL/min/kg
Cc1cc(-c2ccnc3[nH]cc(F)c23)cc(F)c1[C@@]1(O)[C@H](C)CN(C2CCS(=O)(=O)CC2)C[C@@H]1C	male CD-1 mouse	intravenous	1 mg/kg	clearance	5.86 mL/min/kg
Oc1ccc([C@@H]2Oc3ccc(O)cc3[C@@H]3CCC[C@@H]32)cc1	male C57BL/6 mouse	intravenous	1 mg/kg	clearance	1.67 mL/min
Cc1ccc(OCC(=O)N[C@@H](Cc2c[nH]c3ccccc23)C(=O)OC(C)C)cc1	male Sprague-Dawley mouse	intravenous	10 mg/kg	clearance	5.5 mL/min/kg
Cc1ncsc1-c1ccc([C@H](C)NC(=O)[C@@H]2C[C@@H](O)CN2C(=O)[C@@H](NC(=O)CCCCCCCCCCC(=O)NCCCn2cc(-c3ccc4c(c3)CCN4C(=O)Cc3cccc(OC(F)(F)F)c3)c3c(N)ncnc32)C(C)(C)C)cc1	mouse	intravenous	1 mg/kg	clearance	19.8 mL/min/kg
Cc1cc(-c2ccnc3[nH]cc(F)c23)cc(F)c1[C@@]1(O)[C@H](C)CN(C(=O)CN)C[C@@H]1C	male CD-1 mouse	intravenous	1 mg/kg	clearance	0.775 mL/min/kg
O=C1CCC(N2Cc3cc(CO)c(F)cc3C2=O)C(=O)N1 (stereo not drawn)	male CD-1 mouse	intravenous	1 mg/kg	clearance	52.9 mL/min/kg
OCc1nc2ccc(NCc3ccc(C(F)(F)F)cc3)cc2[nH]1	male BALB/c mouse	oral	10 mg/kg	CL/F	61.2 mL/min/kg
CCCC[C@@H](NC(=O)[C@@H](Cc1cn(C(=O)OC)c2ccccc12)NC(=O)[C@H](CC(C)(C)C)NC(=O)N1[C@H](C)CCC[C@@H]1C)C(=O)O	male CD-1 mouse	intravenous	3 mg/kg	clearance	222 mL/min/kg
Cc1nc2ccc(OCc3ccc(C(F)(F)F)cc3)cc2[nH]1	male BALB/c mouse	oral	10 mg/kg	CL/F	12.7 mL/min/kg
O=C1CCC(N2Cc3cc(C4CCN(Cc5ccccc5)CC4)ccc3C2=O)C(=O)N1 (stereo not drawn)	male CD-1 mouse	intravenous	1 mg/kg	clearance	48 mL/min/kg
NCc1cc2c(cc1F)C(=O)N(C1CCC(=O)NC1=O)C2 (stereo not drawn)	male CD-1 mouse	intravenous	1 mg/kg	clearance	112 mL/min/kg
C=CCn1c(=O)c2cnc(Nc3ccc(N4CCN(C)CC4)cc3)nc2n1-c1ccc2c(n1)[C@@](O)(CC)CC2	mouse	intravenous	3 mg/kg	clearance	54 mL/min/kg
Cc1ncsc1-c1ccc([C@H](C)NC(=O)[C@@H]2C[C@@H](O)CN2C(=O)[C@@H](NC(=O)CCCCCCCCC(=O)N2CCC(n3cc(-c4ccc5c(c4)CCN5C(=O)Cc4cccc(OC(F)(F)F)c4)c4c(N)ncnc43)CC2)C(C)(C)C)cc1	male C57BL/6 mouse	intravenous	1 mg/kg	clearance	13.3 mL/min/kg
CN(C)C(=O)c1cc2cnc(Nc3ccc(-c4ccc5c(=O)cc(N6CCOCC6)oc5c4)cc3)nc2n1C1CCCC1	BALB/c mouse	oral	20 mg/kg	CL/F	120 mL/min/kg
